In ChEMBL document CHEMBL1133540, “4-Aminoquinolines: novel nociceptin antagonists with analgesic activity” (J Med Chem, 2000) one finds Ki, inhibition and Allodynia score data, which are given here for 23 compounds.

Where only a bound is given, the exact number is not on record here.

Test [1] deals with T1, Nociceptin receptor (Homo sapiens, UniProt P41146). As to the kind of experiment: Ability to displace [3H]nociceptin ( 0.5 nM ) binding from Opioid receptor like 1 expressed in HeLa cells. Format: cell-based. An outline of the steps: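 Membranes from HeLa cells expressing human ORL1 (25 μg protein/mL) in 50 mM Tris pH 8.5 with 2 mM EDTA, 0.1 mM p-aminophenylmethanesulfonyl fluoride and 2 mg/mL BSA. Incubated 30 min at room temperature with 0.5 nM [3H]nociceptin and varied compound concentrations. Bound radioactivity was collected by filtration and counted by scintillation. Nonspecific binding was set with 1 μM unlabeled nociceptin.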

In test [2] the target is T1, Nociceptin receptor. The test can be described thus: Percent inhibition of [3H]nociceptin ( 0.5 nM ) binding at 10 uM. An outline of the steps: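 Single-point test at 10 μM compound against 0.5 nM [3H]nociceptin binding to human ORL1 in HeLa cell membranes. Buffer was Tris pH 8.5 with EDTA, protease inhibitor and BSA; incubation 30 min at room temperature. Filtration and scintillation counting. Specific binding = total minus binding in 1 μM unlabeled nociceptin. Read-out was percent inhibition.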

Test [3] has as its target T1, Nociceptin receptor. The test can be described thus: Compound was evaluated for its ability to displace [3H]nociceptin ( 0.5 nM ) binding from Opioid receptor like 1 expressed in HeLa cells. Format: cell-based. An outline of the steps: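 Membranes from HeLa cells expressing human ORL1 (25 μg protein/mL) in 50 mM Tris pH 8.5 with 2 mM EDTA, 0.1 mM p-aminophenylmethanesulfonyl fluoride and 2 mg/mL BSA. Incubated 30 min at room temperature with 0.5 nM [3H]nociceptin and varied compound concentrations. Bound radioactivity was collected by filtration and counted by scintillation. Nonspecific binding was set with 1 μM unlabeled nociceptin. Ki reported as mean ± SE, n=3-6.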

For test [4], the target named is Mu-type opioid receptor (Homo sapiens, UniProt P35372). The test can be described thus: Inhibition of [3H]diprenorphine (0.33 nM) binding from human Opioid receptor mu 1 expressed in CHO-K1 cells. Format: cell-based. An outline of the steps: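 CHO-K1 membranes expressing human μ-opioid receptor in 50 mM Tris-HCl pH 7.4 with 5 mM MgCl2 and 10% sucrose. Incubated 2.5 h at room temperature with 0.33 nM [3H]diprenorphine over a compound concentration range. Filtration and scintillation counting. Nonspecific binding defined with 10 μM naloxone. Ki given as mean ± SE, n=3.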

Test [5] has as its target Kappa-type opioid receptor (Homo sapiens, UniProt P41145). The test can be described thus: Inhibition of [3H][…] (0.55 nM) binding from human Opioid receptor kappa 1.
Test [6] deals with Delta-type opioid receptor (Homo sapiens, UniProt P41143). As to the kind of experiment: Inhibition of [3H]naltrindole (0.55 nM) binding from human Opioid receptor delta 1 expressed in CHO-K1 cells. Format: cell-based. In outline: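 Human δ-opioid receptor from CHO-K1 membranes in 50 mM Tris-HCl pH 7.4, 5 mM MgCl2, 10% sucrose. Incubated 1 h at room temperature with 0.55 nM [3H]naltrindole and varied compound concentrations. Filter-bound radioactivity counted. 10 μM naloxone defined nonspecific binding. Ki as mean ± SE, n=3.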

Test [7] can be described thus: Effect of compound on nociceptin-induced allodynia :Values are the mean ( SE of allodynia score at 20 min. significantly different from control (nociceptin alone) by the Mann-Whitney U-test. Format: functional.
Test [8] can be described thus: Effect of compound on nociceptin-induced allodynia :Values are the mean ( SE of allodynia score at 20 min. Format: functional. An outline of the steps:
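Male ICR mice, 4 weeks old, unanesthetized; nociceptin (50 pg/5 μL) injected intrathecally. Test compound 0.3 mg/kg suspended in 0.5% methyl cellulose, or vehicle as control, given orally 60 min before nociceptin. Allodynia score read at 20 min; mean ± SE, n = 9; Mann–Whitney U-test versus nociceptin-alone control.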

T1 sequence (P41146 whole entry): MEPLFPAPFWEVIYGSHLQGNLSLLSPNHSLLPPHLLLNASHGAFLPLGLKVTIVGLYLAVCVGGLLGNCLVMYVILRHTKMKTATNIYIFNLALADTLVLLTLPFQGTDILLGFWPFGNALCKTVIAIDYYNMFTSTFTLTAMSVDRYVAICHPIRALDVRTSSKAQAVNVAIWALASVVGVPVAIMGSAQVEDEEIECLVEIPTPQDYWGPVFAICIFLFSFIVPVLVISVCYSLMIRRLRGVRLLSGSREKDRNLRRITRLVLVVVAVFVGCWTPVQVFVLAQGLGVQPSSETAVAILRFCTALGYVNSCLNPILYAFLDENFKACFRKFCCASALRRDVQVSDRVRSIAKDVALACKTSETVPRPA
Kappa-type opioid receptor, sequence (P41145 whole entry): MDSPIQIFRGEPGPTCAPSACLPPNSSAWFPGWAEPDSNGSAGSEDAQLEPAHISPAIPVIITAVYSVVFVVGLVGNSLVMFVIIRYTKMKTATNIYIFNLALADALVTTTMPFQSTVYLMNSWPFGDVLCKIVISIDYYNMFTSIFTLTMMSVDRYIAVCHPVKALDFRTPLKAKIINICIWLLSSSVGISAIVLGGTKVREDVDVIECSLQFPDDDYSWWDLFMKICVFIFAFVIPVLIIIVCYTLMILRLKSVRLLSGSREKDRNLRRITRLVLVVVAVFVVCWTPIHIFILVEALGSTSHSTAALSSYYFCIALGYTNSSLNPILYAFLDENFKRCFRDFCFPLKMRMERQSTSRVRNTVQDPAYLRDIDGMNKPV
Mu-type opioid receptor, sequence (P35372 whole entry): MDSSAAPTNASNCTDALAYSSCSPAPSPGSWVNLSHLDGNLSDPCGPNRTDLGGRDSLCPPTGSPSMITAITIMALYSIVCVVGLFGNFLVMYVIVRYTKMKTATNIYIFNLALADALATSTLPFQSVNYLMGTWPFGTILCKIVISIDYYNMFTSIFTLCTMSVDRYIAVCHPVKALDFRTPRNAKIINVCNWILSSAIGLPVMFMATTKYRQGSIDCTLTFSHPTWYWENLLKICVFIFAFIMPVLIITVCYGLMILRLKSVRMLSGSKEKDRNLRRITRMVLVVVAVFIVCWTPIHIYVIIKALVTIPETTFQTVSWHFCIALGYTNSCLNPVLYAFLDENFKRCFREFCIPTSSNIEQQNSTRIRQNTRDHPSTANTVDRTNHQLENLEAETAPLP
Delta-type opioid receptor, sequence (P41143 whole entry): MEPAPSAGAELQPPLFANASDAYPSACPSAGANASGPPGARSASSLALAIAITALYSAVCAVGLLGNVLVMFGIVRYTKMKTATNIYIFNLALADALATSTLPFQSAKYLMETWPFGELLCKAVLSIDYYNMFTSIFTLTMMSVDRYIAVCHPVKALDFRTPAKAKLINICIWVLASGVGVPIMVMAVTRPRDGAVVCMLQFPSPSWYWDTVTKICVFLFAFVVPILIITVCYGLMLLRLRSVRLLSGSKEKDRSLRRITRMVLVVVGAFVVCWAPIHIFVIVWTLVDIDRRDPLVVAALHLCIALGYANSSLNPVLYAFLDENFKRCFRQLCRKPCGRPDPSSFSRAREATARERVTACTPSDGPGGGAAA

Turning to `Cc1cc(N)c2cc(NC(=O)c3ccccc3COc3ccc(O)cc3)ccc2n1`, in test [1], the Ki worked out at 0.0467 µM. In test [2], `Cc1cc(N)c2cc(NC(=O)c3ccccc3COc3ccccc3)ccc2n1` gave an inhibition of 93.6%. For the same compound, the affinity in test [3], expressed as Ki, was 0.0507 µM.

In turn, `Cc1cc(N)c2cc(NC(=O)c3ccccc3COc3ccc(N)cc3)ccc2n1` showed a Ki in test [1] of 0.0824 µM.

Compound `Cc1ccc(CCc2ccccc2C(=O)Nc2ccc3nc(C)cc(N)c3c2)cc1` displayed an inhibition constant Ki in test [1] of 0.0885 µM. For `CCc1ccc(OCc2ccccc2C(=O)Nc2ccc3nc(C)cc(N)c3c2)cc1`, the Ki was 0.0082 µM in test [1], 0.103 µM in test [4], 1.06 µM in test [5] and 8.65 µM in test [6]. `Cc1ccc(OCc2ccccc2C(=O)Nc2ccc3nc(C)cc(N)c3c2)cc1` gave a Ki in test [1] of 0.007 µM. `Cc1cc(N)c2cc(NC(=O)c3ccccc3COc3ccc(C(F)(F)F)cc3)ccc2n1` yielded a Ki in test [1] of 0.0018 µM. As to `Cc1cc(N)c2cc(NC(=O)c3ccccc3CCc3ccccc3)ccc2n1`, in test [2], the inhibition came out at 90.5%. Also, in test [3], affinity was put at a Ki of 0.0799 µM. In turn, `Cc1cc(N)c2cc(NC(=O)c3ccccc3CCCc3ccccc3)ccc2n1` gave a Ki in test [1] of 0.121 µM. Besides, in test [2], the inhibition worked out at 98%.

On to `Cc1cc(N)c2cc(NC(=O)c3ccccc3COc3ccc(Cl)cc3)ccc2n1`, for which, in test [1], the affinity corresponds to a Ki of 0.0022 µM. As to `Cc1cc2ccc(NC(=O)c3ccccc3COc3ccc(Cl)cc3)cc2c(N)n1`, in test [1], the Ki was 0.0373 µM.

Regarding `Cc1cc(N)c2cc(NC(=O)c3ccccc3Cc3ccccc3)ccc2n1`, in test [2], the inhibition was determined as 45.4%. Compound `CCCc1cc(N)c2cc(NC(=O)c3ccccc3COc3ccc(Cl)cc3)ccc2n1` had a Ki in test [1] of 0.0018 µM.

Consider `Cc1cc(N)c2cc(NC(=O)c3cccc(CCc4ccccc4)c3)ccc2n1`, for which, in test [2], the inhibition is 23%. In the case of `CC(C)C[C@H](NC(=O)[C@H](CCCCN)NC(=O)[C@H](CCCN=C(N)N)NC(=O)[C@H](C)NC(=O)[C@H](CO)NC(=O)[C@H](CCCCN)NC(=O)[C@H](CCCN=C(N)N)NC(=O)[C@H](C)NC(=O)CNC(=O)[C@@H](NC(=O)[C@H](Cc1ccccc1)NC(=O)CNC(=O)CNC(=O)[C@@H](N)Cc1ccccc1)[C@@H](C)O)C(=O)N[C@@H](C)C(=O)N[C@@H](CC(N)=O)C(=O)N[C@@H](CCC(N)=O)C(=O)O.CCc1ccc(OCc2ccccc2C(=O)Nc2ccc3nc(C)cc(N)c3c2)cc1`, the Allodynia score in test [7] is < 3.11.

`CCc1cc(N)c2cc(NC(=O)c3ccccc3COc3ccc(Cl)cc3)ccc2n1` came in with a Ki in test [1] of 0.0018 µM. Still for that read-out and setting: as for `Cc1cc(N)c2cc(NC(=O)c3ccccc3COc3cccc(Cl)c3)ccc2n1`, the figure is 0.0204 µM.

Take `Cc1cc(N)c2cc(NC(=O)c3ccccc3-c3ccccc3)ccc2n1`: the affinity in test [1], expressed as Ki, was 0.369 µM. The inhibition in test [2] worked out at 51.7%. Consider `Nc1ccnc2ccc(NC(=O)c3ccccc3COc3ccc(Cl)cc3)cc12`, for which the Ki in test [1] was 0.0856 µM.

The compound `CC(C)C[C@H](NC(=O)[C@H](CCCCN)NC(=O)[C@H](CCCNC(=N)N)NC(=O)[C@H](C)NC(=O)[C@H](CO)NC(=O)[C@H](CCCCN)NC(=O)[C@H](CCCNC(=N)N)NC(=O)[C@H](C)NC(=O)CNC(=O)[C@@H](NC(=O)[C@H](Cc1ccccc1)NC(=O)CNC(=O)CNC(=O)[C@@H](N)Cc1ccccc1)[C@@H](C)O)C(=O)N[C@@H](C)C(=O)N[C@@H](CC(N)=O)C(=O)N[C@@H](CCC(N)=O)C(=O)O` yielded an Allodynia score in test [8] of 7.11. `Cc1cc(N)c2cc(NC(=O)c3ccccc3COc3ccc(Br)cc3)ccc2n1`: the Ki in test [1] was 0.0026 µM. As for `Cc1cc(N)c2cc(NC(=O)c3ccccc3)ccc2n1`, the inhibition in test [2] turned out to be 32.9%. The same measure, in the same setting: the figure for `Cc1cc(N)c2cc(NC(=O)c3ccc(CCc4ccccc4)cc3)ccc2n1` is 48.4%.
